Calls of active or inactive are those of the source. No cut-off for these calls is given here.
Key:
[1] = tested on: Rattus norvegicus; test: Antiobesity activity in high fat diet-induced obese Sprague-Dawley rat assessed as reduction of food intake at 1 mg/kg, po administered daily for 3 days relative to dirlotapide; type: functional; set-up: scale not given: the % may be the effect or the level left
Outline: (§1)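 Male Sprague–Dawley rats (~300 g, n = 5 per group) were acclimatized for seven days to a high-fat diet (45% kcal from fat). They received three consecutive daily oral gavage doses 1.5 h before the dark cycle. Vehicle was SEDDS:H2O 10:90, with SEDDS made of Miglyol 812 10%, triacetin 30%, polysorbate 80 20% and Capmul MCM 30%. Food intake was recorded during dosing, and liver TG was measured afterwards, both against vehicle.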

[2] = Oral bioavailability in beagle dog at 2.5 mg/kg; type: ADME, organism-based, Canis lupus familiaris; conditions: in vivo
[3] = tested on: Rattus norvegicus; test: Antiobesity activity in high fat diet-induced obese Sprague-Dawley rat assessed as reduction in body weight at 3 mg/kg, po administered daily for 3 days relative to control; type: functional; set-up: scale not given: the % may be the effect or the level left
[4] = tested on: Rattus norvegicus; test: Antiobesity activity in high fat diet-induced obese Sprague-Dawley rat assessed as reduction of body weight at 10 mg/kg, po qd for 7 days relative to control; type: functional; set-up: scale not given: the % may be the effect or the level left
Outline: (§2)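 Seven-day rat study: once-daily oral dosing at 3, 10 or 30 mg/kg, with 1, 3 and 100 mg/kg also used for one series. Compounds were given as spray-dried dispersions in hydroxypropylmethylcellulose acetate succinate. Food intake, body weight, liver TG and serum ALT were measured against vehicle. Systemic exposure was reported as AUC (ng h/mL). Significance versus vehicle was set at P ≤ 0.05.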

[5] = tested on: Rattus norvegicus; test: Antiobesity activity in high fat diet-induced obese Sprague-Dawley rat assessed as reduction of food intake at 3 mg/kg, po administered daily for 3 days relative to dirlotapide; type: functional; set-up: scale not given: the % may be the effect or the level left; outline: as §1
[6] = tested on: Rattus norvegicus; test: Antiobesity activity in high fat diet-induced obese Sprague-Dawley rat assessed as reduction of food intake at 3 mg/kg, po qd for 7 days relative to control; type: functional; set-up: scale not given: the % may be the effect or the level left; outline: as §2
[7] = Fraction unbound in human HepG2 cells by equilibrium dialysis; type: ADME, cell-based
Outline: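 Protein binding was measured by equilibrium dialysis under the conditions of the apoB secretion assay in human HepG2 cells, to give unbound fraction.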

[8] = tested on: Canis familiaris; test: Drug metabolism in beagle dog assessed as formation of 2-(2'-(6-(2-((4-fluorobenzyl)(methyl)amino)-2-oxo-1-phenylethylcarbamoyl)quinolin-2-ylcarbamoyl)biphenyl-4-yl)-2-methylpropanoic acid at 2.5 mg/kg, po administered as single dose; type: ADME, organism-based, Canis lupus familiaris; set-up: dose 2.5 mg/kg, route oral; conditions: in vivo
[9] = AUC in high fat diet-induced obese Sprague-Dawley rat at 10 mg/kg, po qd for 7 days; type: ADME, organism-based; set-up: dose 10 mg/kg, route oral; conditions: plasma; outline: as §2
[10] = tested on: Rattus norvegicus; test: Antiobesity activity in high fat diet-induced obese Sprague-Dawley rat assessed as reduction of food intake at 30 mg/kg, po qd for 7 days relative to control; type: functional; set-up: scale not given: the % may be the effect or the level left; outline: as §2
[11] = tested on: Rattus norvegicus; test: Antiobesity activity in high fat diet-induced obese Sprague-Dawley rat assessed as reduction of food intake at 10 mg/kg, po administered with 25% SDD formulation daily for 3 days relative to control; type: functional; set-up: scale not given: the % may be the effect or the level left
Outline: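 Three-day oral dosing study in male Sprague–Dawley rats (~300 g, n = 5 per group) fed a high-fat diet (45% kcal from fat). Animals received daily gavage doses 1.5 h before the dark cycle. Compound was given as a spray-dried dispersion made by spray drying compound with hydroxypropylmethylcellulose acetate succinate. Food intake was recorded during dosing and liver TG measured afterwards, both against vehicle.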

[12] = AUC in high fat diet-induced obese Sprague-Dawley rat at 3 mg/kg, po qd for 7 days; type: ADME, organism-based; set-up: dose 3 mg/kg, route oral; conditions: plasma; outline: as §2
[13] = tested on: Rattus norvegicus; test: Antiobesity activity in high fat diet-induced obese Sprague-Dawley rat assessed as reduction in body weight at 100 mg/kg, po administered daily for 3 days relative to dirlotapide; type: functional; set-up: scale not given: the % may be the effect or the level left
[14] = tested on: Rattus norvegicus; test: Antiobesity activity in high fat diet-induced obese Sprague-Dawley rat assessed as reduction in body weight at 100 mg/kg, po administered daily for 3 days relative to control; type: functional; set-up: scale not given: the % may be the effect or the level left
[15] = tested on: Rattus norvegicus; test: Antiobesity activity in high fat diet-induced obese Sprague-Dawley rat assessed as reduction of triglyceride accumulation in liver at 10 mg/kg, po administered daily for 3 days relative to control; type: functional; outline: as §1
[16] = tested on: Rattus norvegicus; test: Antiobesity activity in high fat diet-induced obese Sprague-Dawley rat assessed as reduction of body weight at 3 mg/kg, po qd for 7 days relative to control; type: functional; set-up: scale not given: the % may be the effect or the level left; outline: as §2
[17] = tested on: Rattus norvegicus; test: Antiobesity activity in high fat diet-induced obese Sprague-Dawley rat assessed as reduction in body weight at 1 mg/kg, po administered daily for 3 days relative to control; type: functional; set-up: scale not given: the % may be the effect or the level left
[18] = tested on: Rattus norvegicus; test: Antiobesity activity in high fat diet-induced obese Sprague-Dawley rat assessed as reduction of triglyceride accumulation in liver at 10 mg/kg, po qd for 7 days relative to control; type: functional; set-up: scale not given: the % may be the effect or the level left; outline: as §2
[19] = tested on: Canis familiaris; test: Drug metabolism in beagle dog assessed as formation of 2-(4'-tert-butylbiphenyl-2-ylcarboxamido)-N-(2-(methylamino)-2-oxo-1-phenylethyl)quinoline-6-carboxamide at 2.5 mg/kg, po administered as single dose; type: ADME, organism-based, Canis lupus familiaris; set-up: dose 2.5 mg/kg, route oral; conditions: in vivo
[20] = AUC in high fat diet-induced obese Sprague-Dawley rat at 30 mg/kg, po qd for 7 days; type: ADME, organism-based; set-up: dose 30 mg/kg, route oral; conditions: plasma; outline: as §2
[21] = tested on: Rattus norvegicus; test: Antiobesity activity in high fat diet-induced obese Sprague-Dawley rat assessed as reduction of food intake at 30 mg/kg, po administered daily for 3 days relative to dirlotapide; type: functional; set-up: scale not given: the % may be the effect or the level left; outline: as §1
[22] = tested on: Rattus norvegicus; test: Drug metabolism in rat assessed as formation of 2-(2'-(6-(2-((4-fluorobenzyl)(methyl)amino)-2-oxo-1-phenylethylcarbamoyl)quinolin-2-ylcarbamoyl)biphenyl-4-yl)-2-methylpropanoic acid at 30 mg/kg, po administered as single dose; type: ADME, organism-based; set-up: dose 30 mg/kg, route oral; conditions: in vivo
[23] = tested on: Rattus norvegicus; test: Drug metabolism in rat assessed as formation of 2-(4'-tert-butylbiphenyl-2-ylcarboxamido)-N-(2-(methylamino)-2-oxo-1-phenylethyl)quinoline-6-carboxamide at 30 mg/kg, po administered as single dose; type: ADME, organism-based; set-up: dose 30 mg/kg, route oral; conditions: in vivo
[24] = tested on: Rattus norvegicus; test: Antiobesity activity in high fat diet-induced obese Sprague-Dawley rat assessed as reduction in body weight at 10 mg/kg, po administered daily for 3 days relative to dirlotapide; type: functional; set-up: scale not given: the % may be the effect or the level left
[25] = tested on: Rattus norvegicus; test: Antiobesity activity in high fat diet-induced obese Sprague-Dawley rat assessed as reduction of food intake at 1 mg/kg, po administered daily for 3 days relative to control; type: functional; set-up: scale not given: the % may be the effect or the level left; outline: as §1
[26] = tested on: Rattus norvegicus; test: Antiobesity activity in po dosed high fat diet-induced obese Sprague-Dawley rat assessed as reduction of body weight administered daily for 3 days; type: functional; conditions: 72 h, read-out: MED
[27] = tested on: Rattus norvegicus; test: Antiobesity activity in high fat diet-induced obese Sprague-Dawley rat assessed as triglyceride accumulation in liver at 1 mg/kg, po administered daily for 3 days relative to control; type: functional, organism-based; set-up: dose 1 mg/kg; outline: as §1
[28] = tested on: Rattus norvegicus; test: Toxicity in high fat diet-induced obese Sprague-Dawley rat assessed as change in serum ALT level at 10 mg/kg, po qd for 7 days relative to control; type: organism-based; set-up: dose 10 mg/kg, route oral; conditions: in vivo, 168 h
Outline: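 Seven-day study in high-fat-diet rats. Compound was given once daily by mouth as a spray-dried dispersion, with vehicle controls. Serum ALT was measured alongside food intake, body weight, liver TG and systemic exposure (AUC). ALT is expressed as % change versus vehicle, with significance set at P ≤ 0.05.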

[29] = tested on: Canis familiaris; test: Drug metabolism in beagle dog assessed as formation of N-(2-((4-fluorobenzyl)(methyl)amino)-2-oxo-1-phenylethyl)-2-(4'-(1-hydroxy-2-methylpropan-2-yl)biphenyl-2-ylcarboxamido)quinoline-6-carboxamide at 2.5 mg/kg, po administered as single dose; type: ADME, organism-based, Canis lupus familiaris; set-up: dose 2.5 mg/kg, route oral; conditions: in vivo
[30] = tested on: Rattus norvegicus; test: Antiobesity activity in high fat diet-induced obese Sprague-Dawley rat assessed as reduction in body weight at 30 mg/kg, po administered daily for 3 days relative to dirlotapide; type: functional; set-up: scale not given: the % may be the effect or the level left

For `CN(Cc1ccc(F)cc1)C(=O)[C@@H](NC(=O)c1ccc2nc(NC(=O)c3ccccc3-c3ccc(C(C)(C)C)cc3)ccc2c1)c1ccccc1`, the Activity [1] was 5%, the bioavailability [2] was < 3% and the Activity [3] was 67%. For the same molecule, the Activity [4] was 255%, the Activity [5] was 6% and the Activity [6] was 25%. For the same molecule, the fraction unbound [7] was 0.00063, the Drug metabolism [8] was “Active” and the AUC at 168 h [9] was 42 ng·h/mL. The Activity [10] was 48%, the Activity [11] was 33% and the AUC at 168 h [12] was 12 ng·h/mL. For the same molecule, the Activity [13] was 75%, the Activity [14] was 107% and the Activity [15] was “inactive”. For the same molecule, the Activity [16] was 85%, the Activity [17] was 32% and the Activity [18] was 219%. For the same molecule, the Drug metabolism [19] was “Active”, the AUC at 168 h [20] was 65 ng·h/mL and the Activity [21] was 37%. For the same molecule, the Drug metabolism [22] was “Active”, the Drug metabolism [23] was “Active” and the Activity [24] was 97%. The Activity [25] was 12%, the minimal effective dose [26] was 3 mg/kg and the Activity [27] was “inactive”. The Activity [28] was 143%, the Drug metabolism [29] was “Active” and the Activity [30] was 75%.

Source: ChEMBL document CHEMBL2146366, “Discovery of microsomal triglyceride transfer protein (MTP) inhibitors with potential for decreased active metabolite load compared to dirlotapide” (Bioorg Med Chem Lett, 2011)
